Screens from PubChem BioAssay.
CHO parental Ca: counter-screen for OX1R antagonists: effect in parental CHO cells | parental CHO-K1, ATP-induced calcium, Fluo-8 fluorescence | inhibition, % at 5.6 µM | 330,000 tested, 0.63% active;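 active means inhibition above that plate's mean sample inhibition plus 3 SD, cut at about 26% in these data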;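 further: 0% = ATP-challenged DMSO wells and 100% = DMSO wells without ATP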
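Material: parental CHO cells / Compound: single nominal dose of 5.6 µM per compound / Signal: Fluo-8 fluorescence / Replicates: singlicate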
GPR7 antagonist: human neuropeptides B/W receptor 1 antagonism; P48145; GPR7-expressing cells, fluorescence antagonist assay; inhibition, % at 4.4 µM; 290,000 tested, 1.1% active; AID 1861; in the data active means inhibition above about 16%, passing the limit was not always enough;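 further: cells stimulated with the agonist NPW; 0% = agonist with vehicle and 100% = vehicle without agonist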
OX1R antag-1: antagonists of human orexin 1 receptor. CHO/OX1R cells, Fluo-8 calcium fluorescence, orexin A. inhibition, % at 5 µM. 330,000 tested, 0.43% active;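 active means inhibition above its plate's threshold, mean inhibition of all tested compounds on the plate plus 3 SD, cut at about 37% in these data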;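 further: 0% = orexin A challenge wells and 100% = SB-334867-A antagonist wells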
GalR3 antagonist: human GalR3 antagonism. O60755. HEK293 GalR3-CNG cAMP membrane potential fluorescence; galR3 body fused to GalR1 C-terminus. inhibition, % at 3 µM. 360,000 tested, 0.44% active. AID 651719;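 active means inhibition above the screen-wide average plus 3 SD, cut at about 13% in these data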;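 further: forskolin and galanin both at EC90 stimulate the cells; cAMP rise reported by CNG channel membrane potential dye signal; 0% = forskolin plus galanin with DMSO and 100% = forskolin alone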
Target sequence (O60755 1-299 limits assumed): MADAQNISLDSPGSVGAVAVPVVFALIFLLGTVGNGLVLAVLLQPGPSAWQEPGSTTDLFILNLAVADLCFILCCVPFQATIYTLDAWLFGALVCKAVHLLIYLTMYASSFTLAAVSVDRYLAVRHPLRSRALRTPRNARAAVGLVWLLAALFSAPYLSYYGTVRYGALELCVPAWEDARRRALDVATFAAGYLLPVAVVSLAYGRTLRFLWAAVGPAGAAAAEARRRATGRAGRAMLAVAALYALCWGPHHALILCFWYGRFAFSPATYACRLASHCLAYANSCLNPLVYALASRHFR
OX1R antag-2: OX1R (human) antagonism; O43613; OX1R-expressing cells, FRET antagonist read-out; inhibition, % at 6.6 µM; 330,000 tested, 1.8% active; in the data active means inhibition mostly above about 38%, no sharp cut-off; inactive means mostly below about 40%;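 further: 0% = agonist challenge alone and 100% = reference antagonist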
OX1R Fluo8 conf: confirmation of human orexin 1 receptor antagonists; shares compounds with OX1R antag-1; CHO/OX1R cells, orexin A calcium Fluo-8 fluorescence; inhibition, % at 5 µM; 1,100 tested, 38% active; AID 492963; in the data active means inhibition above about 29%;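 further: 0% = agonist challenge alone and 100% = reference antagonist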
CHO Ca triplic: counter-screen for OX1R antagonists: effect in parental CHO cells; parental CHO-K1, ATP-induced calcium, Fluo-8 fluorescence; 1,100 tested, 9.3% active; shares compounds with OX1R antag-1; AID 492965; inhibition, % at 5.6 µM;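 active means inhibition above a per-plate limit, the mean inhibition of that plate's test compounds plus 3 SD, cut at about 25% in these data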;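 further: 0% = ATP challenge with DMSO and 100% = DMSO without ATP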
* = called active by the depositor. Rows were chosen to be rich in hits. Some 3.1% of all compounds tested hit in one or more screens of this group.

For Cc1occc1-c1n[nH]c(=S)n1-c1ccccc1 the results were CHO parental Ca -6, GPR7 antagonist -1, OX1R antag-1 -16, GalR3 antagonist -3 and OX1R antag-2 3.
Screening Cc1ccc(C)c(NS(=O)(=O)c2cc(C(=O)NCCSC3CCCCC3)ccc2C)c1 returned CHO parental Ca -9, GPR7 antagonist -15, OX1R antag-1 51*, GalR3 antagonist 9, OX1R antag-2 17, OX1R Fluo8 conf -1 and CHO Ca triplic -15.
O=C(O/N=C1\CCS(=O)(=O)c2sccc21)c1c(F)cccc1F was read as CHO parental Ca -17, GPR7 antagonist -5, OX1R antag-1 44*, GalR3 antagonist -6, OX1R antag-2 13, OX1R Fluo8 conf 17 and CHO Ca triplic 9.
Screening c1ccc(-c2cn(-c3ccccc3)c3[n+]2CCS3)cc1 returned CHO parental Ca 11, GPR7 antagonist -7, OX1R antag-1 -2, GalR3 antagonist 0 and OX1R antag-2 24.
Nc1ccccc1/C=C/c1ccccc1N was read as GalR3 antagonist -1.
`Cc1ccc(S(=O)(=O)N2CCN(CC(=O)N3CCOCC3)CC2)cc1` gave CHO parental Ca -8, GPR7 antagonist -2, OX1R antag-1 -6, GalR3 antagonist 3 and OX1R antag-2 16.
O=C(COC(=O)Cc1ccc([N+](=O)[O-])cc1)NCc1ccc2c(c1)OCO2 was read as CHO parental Ca -1, OX1R antag-1 -5, GalR3 antagonist -4 and OX1R antag-2 20.
For Cn1nnnc1SCC(=O)Nc1cc(C(F)(F)F)ccc1N1CCOCC1 the results were CHO parental Ca -15, GPR7 antagonist -1, OX1R antag-1 -18, GalR3 antagonist -4 and OX1R antag-2 12.
For CC1(C)OC(=O)C(=NNc2ccccc2)C(=O)O1 the results were CHO parental Ca 4, GPR7 antagonist -2, OX1R antag-1 4, GalR3 antagonist 4 and OX1R antag-2 52.
`CC(=O)Nc1cc(-c2ccc(C(=O)N3CCOCC3)cc2)cn2c(-c3ccc(S(C)(=O)=O)cc3)cnc12` gave GalR3 antagonist -8.
For COC(=O)C1=C(C)NC2=C(C(=O)CC(C)(C)C2)C1c1cn(Cc2ccc(Br)cc2)nc1-c1ccccc1 (stereo not drawn) the results were CHO parental Ca -4, GPR7 antagonist 21, OX1R antag-1 13 and OX1R antag-2 37.
`COc1ccc(NS(=O)(=O)c2ccc(SC)cc2)cc1` gave CHO parental Ca 1, GPR7 antagonist 12, OX1R antag-1 57*, GalR3 antagonist -4, OX1R antag-2 7, OX1R Fluo8 conf 2 and CHO Ca triplic 5.
COc1ccc(C)cc1NC(=O)COC(=O)Cc1c[nH]c2ccccc12 was read as GalR3 antagonist 0.
For CCOC(=O)c1c(C)nc2c(C)cccn12 the results were CHO parental Ca -3, GPR7 antagonist -4, OX1R antag-1 -15, GalR3 antagonist -3 and OX1R antag-2 3.
COc1ccc([C@@H]2CC(=O)[C@@H]3CN(S(=O)(=O)c4ccc(C)cc4)[C@H](c4ccccc4)C[C@@H]3N2S(=O)(=O)c2ccccc2)cc1 was read as GalR3 antagonist -5.
`O=C(/C=C/c1ccc(S(=O)(=O)NCc2ccco2)cc1)NCc1cccc(Cl)c1` gave CHO parental Ca 19, GPR7 antagonist 5, OX1R antag-1 54*, GalR3 antagonist -6, OX1R antag-2 43, OX1R Fluo8 conf 17 and CHO Ca triplic 3.
Screening CCN(CC)c1ccc2c(c1)OC(N)=C(C#N)C2c1cccnc1 (stereo not drawn) returned CHO parental Ca 20, GPR7 antagonist 9, OX1R antag-1 29, GalR3 antagonist 4, OX1R antag-2 16, OX1R Fluo8 conf 8 and CHO Ca triplic 10.
